Test results reported in ChEMBL document CHEMBL3272012, “5-(Tetradecyloxy)-2-furancarboxylic acid and related hypolipidemic fatty acid-like alkyloxyarylcarboxylic acids” (J Med Chem, 1977).
Values belong to the molecule of their own block, whether it stands above or below them.

Columns and labels:
Rattus norvegicus [1] = experiment: Hypolipidemic activity in Wistar rat assessed as reduction in plasma triglyceride level at 406 umol/kg/day administered through diet for 10 days; type: functional; settings: 240 h
Rattus norvegicus [2] = experiment: Hypolipidemic activity in Wistar rat assessed as reduction in plasma triglyceride level at 400 umol/kg/day administered through diet for 4 days; type: functional; settings: 96 h
Rattus norvegicus [3] = experiment: Hypolipidemic activity in Wistar rat assessed as reduction in plasma cholesterol level at 400 umol/kg/day administered through diet for 4 days; type: functional; settings: 96 h
Outline: (§1)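 Young male Wistar rats, 170-190 g at start, in groups of six, given compound mixed into Purina Lab Chow ad libitum for 4 or 10 days as stated. Daily dose was calculated from food consumption and body weight. Plasma was taken by cardiac puncture at the end and cholesterol measured by automated procedure. Results are % reduction versus a concurrent untreated control group, with Student's t test.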

Rattus norvegicus [4] = experiment: Increase in liver weight in Wistar rat at 400 umol/kg/day administered through diet for 4 days; type: ADME, organism-based; settings: in vivo, po, 96 h
Rattus norvegicus [5] = experiment: Increase in cholesterol level in Wistar rat liver at 400 umol/kg/day administered through diet for 4 days; type: ADME, organism-based; settings: in vivo, po, 96 h
Rattus norvegicus [6] = experiment: Increase in cholesterol level in Wistar rat liver at 406 umol/kg/day administered through diet for 10 days; type: ADME, organism-based; settings: in vivo, po, 240 h
Rattus norvegicus [7] = experiment: Increase in liver weight in Wistar rat at 406 umol/kg/day administered through diet for 10 days; type: ADME, organism-based; settings: in vivo, po, 240 h
Rattus norvegicus [8] = experiment: Hypolipidemic activity in Wistar rat assessed as reduction in plasma cholesterol level at 406 umol/kg/day administered through diet for 10 days; type: functional; settings: 240 h; outline: as §1
Rattus norvegicus [9] = experiment: Hypolipidemic activity in Wistar rat assessed as reduction in plasma triglyceride level at 311 umol/kg/day administered through diet for 10 days; type: functional; settings: 240 h
Outline: (§2)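 Young male Wistar rats, 170-190 g initial weight, six per group, fed drug mixed thoroughly into Purina Lab Chow ad libitum for the stated days; daily dose calculated from food consumption and body weight. Bled by cardiac puncture at end; plasma cholesterol and triglycerides by automated procedures, expressed as percent reduction versus simultaneous untreated controls; Student's t test.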

Rattus norvegicus [10] = experiment: Increase in cholesterol level in Wistar rat liver at 311 umol/kg/day administered through diet for 10 days; type: ADME, organism-based; settings: in vivo, po, 240 h
Rattus norvegicus [11] = experiment: Hypolipidemic activity in Wistar rat assessed as reduction in plasma cholesterol level at 311 umol/kg/day administered through diet for 10 days; type: functional; settings: 240 h; outline: as §1
Rattus norvegicus [12] = experiment: Increase in liver weight in Wistar rat at 311 umol/kg/day administered through diet for 10 days; type: ADME, organism-based; settings: in vivo, po, 240 h
Rattus norvegicus [13] = experiment: Hypolipidemic activity in Wistar rat assessed as reduction in plasma cholesterol level at 84 umol/kg/day administered through diet for 10 days; type: functional; settings: AT84, Plasma, 240 h
Outline: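 Young male Wistar rats (initial weight 170-190 g), groups of six, fed compound mixed into Purina Lab Chow ad libitum for 4 or 10 days; daily dose calculated from food consumption and body weight. Bled by cardiac puncture; plasma cholesterol and triglycerides by automated procedures; percent reduction versus simultaneous untreated controls, Student's t test.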

Rattus norvegicus [14] = experiment: Increase in cholesterol level in Wistar rat liver at 84 umol/kg/day administered through diet for 10 days; type: ADME, organism-based; settings: in vivo, po, 240 h
Rattus norvegicus [15] = experiment: Hypolipidemic activity in Wistar rat assessed as reduction in plasma cholesterol level at 169 umol/kg/day administered through diet for 10 days; type: functional; settings: 240 h; outline: as §1
Rattus norvegicus [16] = experiment: Hypolipidemic activity in Wistar rat assessed as reduction in plasma triglyceride level at 169 umol/kg/day administered through diet for 10 days; type: functional; settings: 240 h; outline: as §2
Rattus norvegicus [17] = experiment: Increase in liver weight in Wistar rat at 332 umol/kg/day administered through diet for 10 days; type: ADME, organism-based; settings: in vivo, po, 240 h
Rattus norvegicus [18] = experiment: Increase in cholesterol level in Wistar rat liver at 169 umol/kg/day administered through diet for 10 days; type: ADME, organism-based; settings: in vivo, po, 240 h
Rattus norvegicus [19] = experiment: Increase in liver weight in Wistar rat at 84 umol/kg/day administered through diet for 10 days; type: ADME, organism-based; settings: in vivo, po, 240 h
Rattus norvegicus [20] = experiment: Hypolipidemic activity in Wistar rat assessed as reduction in plasma cholesterol level at 332 umol/kg/day administered through diet for 10 days; type: functional; settings: 240 h; outline: as §1
Rattus norvegicus [21] = experiment: Hypolipidemic activity in Wistar rat assessed as reduction in plasma triglyceride level at 332 umol/kg/day administered through diet for 10 days; type: functional; settings: 240 h; outline: as §2
Rattus norvegicus [22] = experiment: Increase in cholesterol level in Wistar rat liver at 332 umol/kg/day administered through diet for 10 days; type: ADME, organism-based; settings: in vivo, po, 240 h
Rattus norvegicus [23] = experiment: Hypolipidemic activity in Wistar rat assessed as reduction in plasma triglyceride level at 84 umol/kg/day administered through diet for 10 days; type: functional; settings: 240 h
Rattus norvegicus [24] = experiment: Increase in liver weight in Wistar rat at 169 umol/kg/day administered through diet for 10 days; type: ADME, organism-based; settings: in vivo, po, 240 h
Rattus norvegicus [25] = experiment: Hypolipidemic activity in Wistar rat assessed as reduction in plasma cholesterol level at 312 umol/kg/day administered through diet for 10 days; type: functional; settings: 240 h; outline: as §1
Rattus norvegicus [26] = experiment: Increase in cholesterol level in Wistar rat liver at 312 umol/kg/day administered through diet for 10 days; type: ADME, organism-based; settings: in vivo, po, 240 h
Rattus norvegicus [27] = experiment: Increase in liver weight in Wistar rat at 312 umol/kg/day administered through diet for 10 days; type: ADME, organism-based; settings: in vivo, po, 240 h
Rattus norvegicus [28] = experiment: Hypolipidemic activity in Wistar rat assessed as reduction in plasma triglyceride level at 312 umol/kg/day administered through diet for 10 days; type: functional; settings: 240 h; outline: as §2

Activity (Rattus norvegicus [4]): 22% | Activity (Rattus norvegicus [5]): 32% | Activity (Rattus norvegicus [6]): 24% | Activity (Rattus norvegicus [7]): 34%
SMILES: CCCCCCCCCCCCOc1ccc(C(=O)CC(=O)OC)cc1
inhibition in vivo at 406 µmol/kg (Rattus norvegicus [1]): 71% | inhibition in vivo at 400 µmol/kg (Rattus norvegicus [2]): 84% | inhibition in vivo at 400 µmol/kg (Rattus norvegicus [3]): 35% | inhibition in vivo at 406 µmol/kg (Rattus norvegicus [8]): 27%

Activity (Rattus norvegicus [10]): 0% | Activity (Rattus norvegicus [12]): 0%
SMILES: CCCCCCCCCCCCCCCCOc1ccc(C(=O)CC(=O)O)cc1
inhibition in vivo at 311 µmol/kg (Rattus norvegicus [9]): 49% | inhibition in vivo at 311 µmol/kg (Rattus norvegicus [11]): 29%

Activity (Rattus norvegicus [14]): 0% | Activity (Rattus norvegicus [17]): 5% | Activity (Rattus norvegicus [18]): 2% | Activity (Rattus norvegicus [19]): 0% | Activity (Rattus norvegicus [22]): 10% | Activity (Rattus norvegicus [24]): 1%
SMILES: CCCCCCCCCCCCCCOc1ccc(C(=O)CC(=O)OCc2ccccc2)cc1
inhibition in vivo at 84 µmol/kg (Rattus norvegicus [13]): 16% | inhibition in vivo at 169 µmol/kg (Rattus norvegicus [15]): 15% | inhibition in vivo at 169 µmol/kg (Rattus norvegicus [16]): 70% | inhibition in vivo at 332 µmol/kg (Rattus norvegicus [20]): 24% | inhibition in vivo at 332 µmol/kg (Rattus norvegicus [21]): 43% | inhibition in vivo at 84 µmol/kg (Rattus norvegicus [23]): 8%

Activity (Rattus norvegicus [26]): 8% | Activity (Rattus norvegicus [27]): 15%
SMILES: CCCCCCCCCCCCCCOc1ccc(C(=O)CC(=O)OCCNC(C)=O)cc1
inhibition in vivo at 312 µmol/kg (Rattus norvegicus [25]): 35% | inhibition in vivo at 312 µmol/kg (Rattus norvegicus [28]): 60%
